Results on one compound are retold here after ChEMBL document CHEMBL3232894, “Discovery of AMG 925, a FLT3 and CDK4 dual kinase inhibitor with preferential affinity for the activated state of FLT3” (J Med Chem, 2014).

The source made the active and inactive calls. The calls are words filed in the database; no cut-off is given here.

Data set [1] addresses Cyclin-dependent kinase 4/cyclin D1 (Homo sapiens, UniProt P11802). Nature of the data set: Inhibition of CDK4/cyclin D1 (unknown origin) using Rb as substrate after 60 mins by scintillation counting analysis in presence of [r-33P]ATP. Format: protein-complex assay.
Data set [2] concerns the target T1, Receptor-type tyrosine-protein kinase FLT3 (Homo sapiens, UniProt P36888).
T1 sequence (P36888 whole entry): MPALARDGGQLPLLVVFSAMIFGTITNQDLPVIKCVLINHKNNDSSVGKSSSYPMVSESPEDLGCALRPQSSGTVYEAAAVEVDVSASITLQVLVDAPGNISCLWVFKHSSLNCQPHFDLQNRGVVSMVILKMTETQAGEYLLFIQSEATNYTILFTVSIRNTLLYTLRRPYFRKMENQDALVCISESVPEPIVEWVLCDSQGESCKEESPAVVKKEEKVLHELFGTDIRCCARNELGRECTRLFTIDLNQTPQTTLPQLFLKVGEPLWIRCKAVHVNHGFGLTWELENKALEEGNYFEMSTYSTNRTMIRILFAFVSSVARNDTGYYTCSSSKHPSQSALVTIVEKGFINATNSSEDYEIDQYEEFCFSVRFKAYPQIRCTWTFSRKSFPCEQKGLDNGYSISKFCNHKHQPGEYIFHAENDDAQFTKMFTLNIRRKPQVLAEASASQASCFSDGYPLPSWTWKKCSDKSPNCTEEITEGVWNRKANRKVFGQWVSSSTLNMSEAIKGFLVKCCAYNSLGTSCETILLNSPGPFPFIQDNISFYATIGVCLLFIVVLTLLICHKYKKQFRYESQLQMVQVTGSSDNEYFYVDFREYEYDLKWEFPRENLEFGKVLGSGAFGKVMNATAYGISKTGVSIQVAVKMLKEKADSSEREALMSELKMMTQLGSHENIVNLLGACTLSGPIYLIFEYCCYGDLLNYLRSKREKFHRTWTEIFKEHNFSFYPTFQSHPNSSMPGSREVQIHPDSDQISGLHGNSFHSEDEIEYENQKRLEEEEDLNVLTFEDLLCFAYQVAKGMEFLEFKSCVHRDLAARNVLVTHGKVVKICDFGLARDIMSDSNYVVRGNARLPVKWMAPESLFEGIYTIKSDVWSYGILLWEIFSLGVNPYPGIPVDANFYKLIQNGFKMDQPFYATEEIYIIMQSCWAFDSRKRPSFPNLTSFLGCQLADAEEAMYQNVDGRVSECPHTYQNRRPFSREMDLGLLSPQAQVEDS
Briefly: Inhibition of GST-fused human FLT3 cytoplasmic domain (amino acids 564 to 993) using Ulight-JAK1 as substrate after 1 hr by TR-FRET assay.

The target in data set [3] is T2, Receptor-type tyrosine-protein kinase FLT3 (Homo sapiens, UniProt P36888, ITD). Nature of the data set: Inhibition of FLT3 ITD mutant in human MOLM13 cells assessed as inhibition of STAT5 phosphorylation at Tyr694 after 24 hrs. Format: cell-based, MOLM-13.
Data set [4] addresses T1, Receptor-type tyrosine-protein kinase FLT3. Briefly: Binding affinity to wild type FLT3 (unknown origin).
Data set [5] has as its target T2, Receptor-type tyrosine-protein kinase FLT3. Briefly: Binding affinity to FLT3 ITD mutant (unknown origin).
A short description of data set [6]: Volume of distribution at steady state in iv dosed dog. It counts as ADME, organism-based, Canis lupus familiaris. The settings on record: in vivo, read-out: Vdss. The method in brief:
(§1)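 Intravenous and oral (gavage, solution) PK in rat, dog and cynomolgus monkey. The rat vehicle for both routes was water/acetate/tween at pH 4, 96/3/1 (v/v/v). Dog and monkey iv doses used 40% PG aqueous solution at pH 2, and their oral doses used 20% captisol aqueous solution.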

Data set [7] can be described thus: Oral bioavailability in cynomolgus monkey. Format: ADME, organism-based, Macaca fascicularis. The settings on record: in vivo. The method in brief:
as §1

Data set [8] has as its system Mus musculus. Briefly: Toxicity in CrTac:NCR-Foxn1nu (NCR) nude mouse xenografted with human MOLM13 cells assessed as body weight loss at 25 to 150 mg/kg, po administered qd for 8 days. The arrangement: dose 25-150 mg/kg, route oral. Particulars: in vivo, 192 h. It counts as organism-based, MOLM-13. The procedure, abridged:
(§2)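 Body weight tracked throughout the 8-day once-daily oral study in NCR nude mice carrying MOLM13 xenografts. Doses were 25, 50, 75 and 150 mg/kg, with a vehicle control.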
On the technique in general: Xenograft models place foreign cells or tissue in a host animal.

The subject of data set [9] is Tumour. Nature of the data set: Decrease in Rb phosphorylation at Ser780 in tumor of CrTac:NCR-Foxn1nu (NCR) nude mouse xenografted with human MOLM13 cells at 50 to 150 mg/kg, po after 3 to 24 hrs. It counts as functional, organism-based. Particulars: Neoplasm, MOLM-13. The method in brief:
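MOLM13 tumor-bearing mice received a single oral dose of 50, 75 or 150 mg/kg. Tumors were harvested at 3, 6 and 24 h, and lysates were assayed for pSTAT5 and pRb. Unbound plasma levels were measured at the same time points. Results are mean ± SEM, n = 3 per group and n = 6 for vehicle.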

Data set [10] concerns Mus musculus. Nature of the data set: Toxicity in po dosed CrTac:NCR-Foxn1nu (NCR) nude mouse xenografted with human MOLM13 cells administered qd for 8 days. It counts as organism-based, MOLM-13. The settings on record: in vivo, 192 h. The method in brief: as §2
Data set [11] addresses Cyclin-dependent kinase 4 (Homo sapiens, UniProt P11802). Nature of the data set: Inhibition of CDK4 in human COLO205 cells assessed as inhibition of Rb phosphorylation at Ser780 after 24 hrs.

Cyclin-dependent kinase 4/cyclin D1, sequence (P11802 whole entry): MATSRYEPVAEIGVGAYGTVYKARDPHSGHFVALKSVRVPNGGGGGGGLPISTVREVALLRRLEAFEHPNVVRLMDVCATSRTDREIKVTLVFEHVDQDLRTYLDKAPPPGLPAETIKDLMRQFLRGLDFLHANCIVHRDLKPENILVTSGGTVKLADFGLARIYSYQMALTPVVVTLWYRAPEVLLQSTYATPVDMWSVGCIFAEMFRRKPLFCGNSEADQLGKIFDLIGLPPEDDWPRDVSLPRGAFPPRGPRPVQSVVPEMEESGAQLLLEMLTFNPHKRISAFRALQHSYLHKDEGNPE
Cyclin-dependent kinase 4/cyclin D1, sequence (P24385 whole entry, further chain): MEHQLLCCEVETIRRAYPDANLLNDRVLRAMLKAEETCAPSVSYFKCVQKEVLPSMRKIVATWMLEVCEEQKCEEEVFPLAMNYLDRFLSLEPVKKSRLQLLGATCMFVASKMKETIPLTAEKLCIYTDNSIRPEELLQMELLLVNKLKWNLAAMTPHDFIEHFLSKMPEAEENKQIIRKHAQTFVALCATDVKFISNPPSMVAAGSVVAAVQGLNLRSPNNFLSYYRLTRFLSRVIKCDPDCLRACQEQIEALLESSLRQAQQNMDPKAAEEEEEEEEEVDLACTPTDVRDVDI
Cyclin-dependent kinase 4, sequence (P11802 whole entry): as the sequence (P11802 whole entry) above

For the compound `C[C@H]1CC[C@H](n2c3cnccc3c3cnc(Nc4ccc5c(n4)CCN(C(=O)CO)C5)nc32)CC1`, the IC50 in data set [1] amounted to 3 nM; in data set [2], 1 nM; in data set [3] it was 5 nM; in [11], 23 nM. Besides, the Kd in [4] and in data set [5] was 4 nM in each case. The Vd in data set [6] is 2.6 L/kg. Moreover, the bioavailability in data set [7] came out at 44%. Also, the Activity in data set [8] was 10%; in data set [10], “Non-toxic”. The inhibition entry in [9] is “Active”.

As usually defined, the IC50 is the concentration that gives 50% inhibition. Broadly, the Kd is a measure of binding affinity in units of concentration. The bioavailability is dose-corrected exposure relative to a reference, in per cent.
